Test results as given in ChEMBL document CHEMBL1154045, “In vitro and in vivo anticancer activity of 2-deacetoxytaxinine J and synthesis of novel taxoids and their in vitro anticancer activity” (Eur J Med Chem, 2009).
The source made the active and inactive calls. The calls are words filed in the database; no cut-off is given here.

Columns and labels:
[1] = system: HEK293; test: Cytotoxicity against HEK293 cells after 18 hrs by MTT assay; format: cell-based; details: Homo sapiens, HEK293, 18 h
Method in brief: (§1)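 MTT assay: 1 × 10⁴ cells/well seeded in DMEM with 10% FBS and held 24 h at 37 °C in a CO₂ incubator. Compounds were diluted in culture medium and added alongside a vehicle control. After 18 h of exposure, MTT (5 mg/mL stock) was added and plates were incubated a further 4 h.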

[2] = system: MCF7; test: Anticancer activity against estrogen-positive human MCF7 cells after 18 hrs by MTT assay; format: functional, cell-based; details: MCF7, 18 h; method in brief: as §1
[3] = system: MDA-MB-231; test: Anticancer activity against estrogen-receptor-negative human MDA-MB-231 cells after 18 hrs by MTT assay; format: functional, cell-based; details: MDA-MB-231, 18 h; method in brief: as §1
[4] = system: A2780 ADR; test: Reversal of P-gp-mediated multidrug resistance in human 2780AD cells assessed as vincristine accumulation; format: cell-based
[5] = system: Rattus norvegicus; test: Antitumor activity against DMBA-induced mammary tumor in Sprague-Dawley rat assessed as tumor regression at 10 mg/kg, po administered for 30 days; format: functional, organism-based; parameters: dose 10 mg/kg

CC(=O)O[C@H]1C(=O)[C@@]2(C)[C@H]([C@H](OC(=O)c3ccccc3)[C@]3(O)C[C@H](OC(=O)[C@H](O)[C@@H](NC(=O)c4ccccc4)c4ccccc4)C(C)=C1C3(C)C)[C@]1(OC(C)=O)CO[C@@H]1C[C@@H]2O [PACLITAXEL]
IC50 [1]: 43 µM

C=C1[C@@H](OC(=O)c2cccnc2)C[C@H](OC(C)=O)[C@]2(C)[C@@H]1C[C@@H]1C[C@H](OC(C)=O)C(C)=C([C@@H](OC(C)=O)[C@@H]2OC(C)=O)C1(C)C
IC50 [2]: > 50 µM
IC50 [3]: > 50 µM
IC50 [1]: > 50 µM

COc1ccc(CCN(C)CCCC(C#N)(c2ccc(OC)c(OC)c2)C(C)C)cc1OC (stereo not given)
Activity [4]: 254%

C=C1[C@@H](OC(=O)CCc2cccnc2)C[C@H](OC(C)=O)[C@]2(C)[C@@H]1C[C@@H]1C[C@H](OC(C)=O)C(C)=C([C@@H](OC(C)=O)[C@@H]2OC(C)=O)C1(C)C
IC50 [2]: 39 µM
IC50 [3]: > 50 µM
IC50 [1]: > 50 µM

C=C1[C@@H](OC(=O)[C@@H](O)[C@H](O)c2ccccc2)C[C@H](OC(C)=O)[C@]2(C)[C@@H]1C[C@@H]1C[C@H](OC(C)=O)C(C)=C([C@@H](OC(C)=O)[C@@H]2OC(C)=O)C1(C)C
IC50 [2]: > 50 µM
IC50 [3]: 13 µM
IC50 [1]: > 50 µM

C=C1[C@@H](OC(=O)CCc2ccccc2)C[C@H](OC(C)=O)[C@]2(C)[C@@H]1C[C@@H]1C[C@H](OC(C)=O)C(C)=C([C@@H](OC(C)=O)[C@@H]2OC(C)=O)C1(C)C
IC50 [2]: 15 µM
IC50 [3]: 20 µM
IC50 [1]: 10 µM

C=C1[C@H]2C[C@@H]3C[C@H](OC(C)=O)C(C)=C([C@@H](OC(C)=O)[C@H](OC(C)=O)[C@]2(C)[C@@H](OC(C)=O)C[C@@H]1O)C3(C)C
IC50 [2]: > 50 µM
IC50 [3]: > 50 µM
IC50 [1]: > 50 µM

C=C1[C@@H](OC(=O)/C=C/c2ccccc2)C[C@H](OC(C)=O)[C@]2(C)[C@@H]1C[C@@H]1C[C@H](OC(C)=O)C(C)=C([C@@H](OC(C)=O)[C@@H]2OC(C)=O)C1(C)C
IC50 [2]: 20 µM
IC50 [3]: 10 µM
IC50 [1]: > 50 µM
Activity [5]: Active
Activity [4]: 266%

CC/C(=C(\c1ccccc1)c1ccc(OCCN(C)C)cc1)c1ccccc1 [TAMOXIFEN]
IC50 [2]: 12 µM
IC50 [3]: 24 µM

C=C1[C@@H](OC(=O)/C=C/c2cccnc2)C[C@H](OC(C)=O)[C@]2(C)[C@@H]1C[C@@H]1C[C@H](OC(C)=O)C(C)=C([C@@H](OC(C)=O)[C@@H]2OC(C)=O)C1(C)C
IC50 [2]: 34 µM
IC50 [3]: > 50 µM
IC50 [1]: > 50 µM

C=C1[C@@H](OC(=O)Cc2ccccn2)C[C@H](OC(C)=O)[C@]2(C)[C@@H]1C[C@@H]1C[C@H](OC(C)=O)C(C)=C([C@@H](OC(C)=O)[C@@H]2OC(C)=O)C1(C)C
IC50 [2]: 28 µM
IC50 [3]: > 50 µM
IC50 [1]: > 50 µM
